Reference: ChEMBL document CHEMBL1255392, “Pharmacokinetics of acyclovir and its metabolites in cerebrospinal fluid and systemic circulation after administration of high-dose valacyclovir in subjects with normal and impaired renal function” (Antimicrob Agents Chemother, 2010)

Experiments:
[1] = Drug level in human CSF with chronic kidney disease at 1500 mg, po every 12 hrs measured after fifth dose by radioimmunoassay; type: ADME, organism-based; conditions: read-out: Drug uptake
Procedure, shortened: (§1)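 CKD subjects (n=3) received an oral dose every 12 h for 5 doses. CSF was drawn through an indwelling lumbar catheter predose and at 0.5, 1, 1.5, 2, 3, 4, 6, 8 and 12 h after the fifth dose. Acyclovir was quantified by automated scintillation proximity radioimmunoassay with a monoclonal antibody; the standard curve was 1.4–90 ng/ml and LLQ 14.1 ng/ml. Noncompartmental parameters were calculated over 0–12 h.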

[2] = Tmax in human CSF with chronic kidney disease at 1500 mg, po every 12 hrs measured after fifth dose by radioimmunoassay; type: ADME, organism-based, Cerebrospinal fluid; procedure, shortened: as §1
[3] = AUC (0 to 6 hrs) in human CSF with normal renal function at 2000 mg, po every 6 hrs measured after fifth dose by radioimmunoassay; type: ADME, organism-based; design: time < 6 hr, dose 2000 mg, route oral
Procedure, shortened: (§2)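 Normal-renal-function subjects (n=6) took an oral dose every 6 h for 5 doses. Serial lumbar-catheter CSF was collected on ice predose through 8 h after the last dose. Acyclovir was assayed by scintillation proximity radioimmunoassay validated for CSF (range 1.4–90 ng/ml; 1:10 dilution; LLQ 14.1 ng/ml). Cmax, tmax and AUCτ over 0–6 h were computed noncompartmentally.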

[4] = Drug level in human CSF with normal renal function at 2000 mg, po every 6 hrs measured after fifth dose by radioimmunoassay; type: ADME, organism-based; conditions: read-out: Drug uptake; procedure, shortened: as §2
[5] = Cmax in human systemic circulation with chronic kidney disease at 1500 mg, po every 12 hrs measured after fifth dose by radioimmunoassay; type: ADME, organism-based; design: dose 1500 mg, route oral; conditions: plasma
Procedure, shortened: (§3)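 Three chronic kidney disease subjects (CrCl ∼15 to 30 ml/min) took valacyclovir 1,500 mg orally every 12 h for 5 doses, fasting from 8 h before to 2 h after the fifth dose. Plasma was drawn at 0, 0.5, 1, 1.5, 2, 3, 4, 6, 8 and 12 h. Acyclovir was measured by scintillation proximity radioimmunoassay.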

[6] = AUC (0 to 6 hrs) in human systemic circulation with normal renal function at 2000 mg, po every 6 hrs measured after fifth dose by radioimmunoassay; type: ADME, organism-based; design: time < 6 hr, dose 2000 mg, route oral; conditions: plasma
Procedure, shortened: (§4)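 Six subjects with normal renal function took valacyclovir 2,000 mg orally every 6 h for 5 doses, fasting from 8 h before to 2 h after the fifth dose. Plasma was drawn at 0, 0.5, 1, 1.5, 2, 3, 4, 6 and 8 h. Acyclovir was measured by scintillation proximity radioimmunoassay (LLQ 14.1 ng/ml). Noncompartmental analysis gave AUC over 0–6 h, Cmax and tmax, with Cavg = AUCτ/τ.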

[7] = Drug level in human plasma with chronic kidney disease at 1500 mg, po every 12 hrs measured after fifth dose by radioimmunoassay; type: ADME, organism-based; conditions: read-out: Drug uptake; procedure, shortened: as §3
[8] = Cmax in human systemic circulation with normal renal function at 2000 mg, po every 6 hrs measured after fifth dose by radioimmunoassay; type: ADME, organism-based; design: dose 2000 mg, route oral; conditions: plasma; procedure, shortened: as §4
[9] = Tmax in human CSF with normal renal function at 2000 mg, po every 6 hrs measured after fifth dose by radioimmunoassay; type: ADME, organism-based, Cerebrospinal fluid; procedure, shortened: as §2
[10] = AUC (0 to 12 hrs) in human CSF with chronic kidney disease at 1500 mg, po every 12 hrs measured after fifth dose by radioimmunoassay; type: ADME, organism-based; design: time < 12 hr, dose 1500 mg, route oral; procedure, shortened: as §1
[11] = AUC (0 to 12 hrs) in human systemic circulation with chronic kidney disease at 1500 mg, po every 12 hrs measured after fifth dose by radioimmunoassay; type: ADME, organism-based; design: dose 1500 mg, time < 12 hr, route oral; conditions: plasma; procedure, shortened: as §3
[12] = Cmax in human CSF with normal renal function at 2000 mg, po every 6 hrs measured after fifth dose by radioimmunoassay; type: ADME, organism-based, Cerebrospinal fluid; design: dose 2000 mg, route oral; procedure, shortened: as §2
[13] = Drug level in human plasma with normal renal function at 2000 mg, po every 6 hrs measured after fifth dose by radioimmunoassay; type: ADME, organism-based; conditions: read-out: Drug uptake; procedure, shortened: as §4
[14] = Tmax in human systemic circulation with normal renal function at 2000 mg, po every 6 hrs measured after fifth dose by radioimmunoassay; type: ADME, organism-based; conditions: plasma; procedure, shortened: as §4
[15] = Tmax in human systemic circulation with chronic kidney disease at 1500 mg, po every 12 hrs measured after fifth dose by radioimmunoassay; type: ADME, organism-based; conditions: plasma; procedure, shortened: as §3
[16] = Cmax in human CSF with chronic kidney disease at 1500 mg, po every 12 hrs measured after fifth dose by radioimmunoassay; type: ADME, organism-based, Cerebrospinal fluid; design: dose 1500 mg, route oral; procedure, shortened: as §1

SMILES: Nc1nc2c(ncn2COCCO)c(=O)[nH]1 [ACYCLOVIR]
- concentration at 12 h [1]: 13.3 µM
- Tmax [2]: 5.3 h
- AUC at 6 h [3]: 37 µM·h
- concentration at 6 h [4]: 6.25 µM
- Cmax [5]: 82 µM
- AUC at 6 h [6]: 137 µM·h
- concentration at 12 h [7]: 48 µM
- Cmax [8]: 42 µM
- Tmax [9]: 2.3 h
- AUC at 12 h [10]: 159 µM·h
- AUC at 12 h [11]: 577 µM·h
- Cmax [12]: 7.8 µM
- concentration at 6 h [13]: 23 µM
- Tmax [14]: 2.1 h
- Tmax [15]: 2 h
- Cmax [16]: 16 µM
